# SIRT5 inh – blocks human SIRT5 desuccinylation of peptide | Purified SirT5, succinyl-peptide AMC, trypsin-coupled fluorescence | actives 1.1% (n = 330,000) | inhibition, % at 15 µM | Q9NXA8; in the data active = inhibition above about 15%; inconclusive = no clear call, values can overlap the other calls
# PglD inh – PglD (C. jejuni) enzyme inhibition; purified PglD enzyme, DTNB colorimetric CoA detection; inhibition, % at 12.5 µM; actives 0.098% (n = 360,000); in the data active = inhibition above about 16%, passing the limit was not always enough; inconclusive = no clear call, values can overlap the other calls
# E-sel inducer – E-selectin induction on HUVECs. AID 686992. activation, % at 7.58 µM. HUVEC E-selectin immunofluorescence imaging; normalized: neutral wells 0, TNF-alpha wells 100. actives 0.37% (n = 260,000). P16581;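 active = mean E-selectin-positive cell signal at least 10% of the positive control, reached in at least 60% of replicates, without over 20% cell loss; inconclusive = no rule given, readout overlaps actives, possibly toxicity-flagged; inactive = the rest, including those meeting only one limit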
#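 Material: HUVEC primary endothelial cells; Amount: 3,000 cells per well; Dosing: single concentration; Medium: EGM-2 growth medium on 0.1% gelatin-coated wells; Read-out basis: percent E-selectin-positive cells; Signal: immunofluorescence imaging; Control set: TNF-alpha, DMSO.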
# ERAP1 HTS inh – ERAP1 (human) enzyme inhibition; recombinant ERAP1, Leu-AMC fluorescence, 60 min; actives 0.15% (n = 340,000); inhibition, % at 10.7 µM; Q9NZ08; AID 652197;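 active = mean replicate inhibition of at least 30%, or all replicates individually reaching that 30% level; inactive = mean below 30% and not every replicate reaching it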
# DENV2 CPE rescue – inhibitors of DENV2 cytopathic effect; DENV2-infected cells, cytopathic effect rescue, plate reader; CPE inhibition, % at 9.99 µM; actives 1.7% (n = 350,000); in the data active = CPE inhibition above about 20%, passing the limit was not always enough; inconclusive = no clear call, values can overlap the other calls; tested in BHK-21 cells
# A number is an active result; . = inactive; ? = inconclusive; / = no result shown; ! = a repeat was not active. Only some compounds are listed: those with a hit (about 2.5% of all), similar ones and a draw of the others.
SMILES,SIRT5 inh,PglD inh,E-sel inducer,ERAP1 HTS inh,DENV2 CPE rescue
CC(=O)N(C)C[C@@H]1Oc2cc(C#Cc3ccccc3F)ccc2S(=O)(=O)N([C@H](C)CO)C[C@@H]1C,.,.,.,.,.
C[C@@H]1CCCCO[C@H](CN(C)S(=O)(=O)c2ccc(F)cc2)[C@@H](C)CN([C@H](C)CO)C(=O)c2cc(NC(=O)CCCN(C)C)ccc2O1,.,.,.,.,34
O=C1[C@H](Cc2ccccc2)NCC=CC[C@H](c2ccc(Cl)cc2)N1Cc1ccccc1,/,.,.,/,25
Cc1cccc(C)c1NS(=O)(=O)c1ccc(NC(=O)c2ccc(Cl)c([N+](=O)[O-])c2)cc1,.,.,.,.,.
C[C@@H]1CN([C@@H](C)CO)C(=O)c2cccc(NC(=O)c3ccc(-c4nccs4)cc3)c2O[C@@H]1CN(C)Cc1ccc(Oc2ccccc2)cc1,.,.,?,.,.
CN=C(Nc1cc(C)nn1-c1ccccc1)c1ccccc1,.,.,/,.,.
Cc1nn2c(CN(C(=O)CN3CCOCC3)c3ccccc3)nnc2c2ccccc12,/,/,.,/,/
CCCC(=O)N1C[C@H]2[C@@H](c3ccccc31)[C@@H](CO)N2C(=O)Nc1ccc(F)cc1,.,.,.,.,28.4
C[C@@H]1CCCCO[C@@H](CN(C)C(=O)CCC(F)(F)F)[C@H](C)CN([C@@H](C)CO)C(=O)c2cc(NC(=O)c3ccncc3)ccc2O1,/,.,.,/,.
CO[C@@H]1CN(C)C(=O)c2ccc(NC(=O)C3CCC3)cc2OC[C@H](C)NC[C@@H]1C,.,.,.,.,34.3
Nc1[nH]c(N=NC(=O)c2ccc(F)cc2)c2ccccc12,.,/,.,.,.
COc1ccc(CN(C)C[C@H]2Oc3ccc(NC(=O)Nc4c(C)noc4C)cc3C(=O)N([C@@H](C)CO)C[C@H]2C)cc1,.,.,239,.,.
Cn1c2c(c(=O)n(C)c1=O)CN(CCCN1CCOCC1)CN2,/,.,/,/,/
COc1ccc(/C(C)=N/NC(=O)c2ccc(CSc3cccc4cccnc34)cc2)cc1OC,/,.,/,/,/
Cc1ccc(S(=O)(=O)Nc2ccc3c(c2)C(=O)N([C@H](C)CO)C[C@H](C)[C@@H](CN(C)S(=O)(=O)c2ccc(F)cc2)OCCCC[C@@H](C)O3)cc1,.,.,.,.,.
COc1cc(NC(=O)c2cc(S(=O)(=O)N3CCCCC3)ccc2N2CCOCC2)cc(OC)c1OC,.,.,.,.,63
Cc1noc(C)c1S(=O)(=O)N(C)C[C@@H]1Oc2ccc(NC(=O)CCCCCC(=O)Nc3ccccc3N)cc2CC(=O)N([C@H](C)CO)C[C@@H]1C,.,.,.,.,.
O=C1C=C(c2ccc(F)c(Cl)c2)C[C@@H](c2ccc(F)cc2)C1,.,.,.,.,23
COc1ccccc1-c1cc(C(=O)NC(C)c2ccccc2)no1 (stereo unspecified),/,.,/,/,/
C[C@@H]1CCCCO[C@@H](CN(C)C(=O)Nc2ccc(C(F)(F)F)cc2)[C@H](C)CN([C@@H](C)CO)C(=O)c2cc(NS(=O)(=O)c3ccc(F)cc3)ccc2O1,.,.,/,.,61
CC(NC1CCCC1)C(=O)Nc1ccccc1-c1ccccc1 (stereo unspecified),/,.,/,/,/
CCc1ccc(Nc2cnn(C34CC5CC(CC(CC(=O)O)(C5)C3)C4)c(=O)c2Cl)cc1,.,.,/,.,.
O=C(NCCC1CCCCN1S(=O)(=O)c1ccccc1)C(=O)NCc1ccccn1 (stereo unspecified),.,.,/,.,91.7
CCOC(=O)c1cccc(NC(=O)Nc2ccc3c(c2)C(=O)OC3)c1,/,.,61,/,.
COc1ccc(-c2c(C(=O)c3ccccc3)[nH]c(N)c2C(=O)c2ccc(Br)cc2)cc1OC,.,/,.,.,?
SMILES,SIRT5 inh,PglD inh,E-sel inducer,ERAP1 HTS inh,DENV2 CPE rescue
CC(C)c1ccc(NC(=O)CNCC(c2ccccc2)N(C)C)cc1 (stereo unspecified),16.9,.,/,.,.
CCN1CCN(c2ccc(S(=O)(=O)N3CCOCC3)cc2NC(=O)c2ccccc2OC(F)F)CC1,.,/,.,.,.
COc1ccc(S(=O)(=O)Nc2ccc3c(c2)C(=O)N([C@H](C)CO)C[C@H](C)[C@H](CN(C)Cc2ccc(Oc4ccccc4)cc2)O3)cc1,31.3,.,.,.,.
C[C@@H]1CN([C@H](C)CO)C(=O)c2cc(NC(=O)Nc3ccccc3)ccc2O[C@@H]1CN(C)C(=O)Nc1ccc2c(c1)OCO2,/,/,.,/,/
CO[C@H]1CN(C)C(=O)c2ccc(NC(C)=O)cc2OC[C@@H](C)N(Cc2cc(F)ccc2F)C[C@H]1C,.,.,.,.,.
CC1CCC(C(C)C)C(OCC(O)C[N+]2(C)CCCCC2)C1 (stereo unspecified),.,.,.,102.8,.
COc1ccc(OC(=O)Cc2cccc3ccccc23)cc1,15,.,.,.,.
O=S(=O)(c1ccc(F)cc1)N1CC[C@H]2[C@H](CO)Nc3ccc(-c4ccccc4F)cc3[C@H]21,.,.,.,.,43
CCCN(Cc1nnc(-c2cccs2)o1)C(=O)c1cc(S(=O)(=O)N2CCOCC2)ccc1C,.,.,.,.,.
O=C(O)Cn1cc(C(=O)C(F)(F)F)c2ccccc21,.,.,49,.,.
Cc1ccc(-c2nc3ccccc3n2C(C(=O)NC(C)(C)C)C2CC2)cc1 (stereo unspecified),/,/,.,.,31
Cc1ccc(CNC(=O)CSc2nc3ccccc3c(=O)n2CC2CCCO2)cc1 (stereo unspecified),.,.,.,.,.
COc1ccc2c3c(n(C)c2c1)[C@@H](CO)N(C(=O)C1CCC1)CC31CCN(CC2CCCC2)CC1,/,/,.,.,.
COc1ccc(NC(=O)Nc2ccc3c(c2)C(=O)N([C@H](C)CO)C[C@H](C)[C@@H](CN(C)S(=O)(=O)c2ccc(OC)cc2)O3)cc1,.,.,.,.,26.4!
COc1ccc(S(=O)(=O)N(C)C[C@H]2Oc3ccc(NS(=O)(=O)c4ccccc4)cc3CC(=O)N([C@H](C)CO)C[C@@H]2C)cc1,16.8,.,.,.,.
C[C@H](CO)N1C[C@H](C)[C@H](CN(C)C(=O)Nc2cccc3ccccc23)OCCCC[C@H](C)Oc2ccc(NC(=O)Nc3ccc(F)cc3)cc2C1=O,.,.,.,.,25
CCn1c(C)nc2cc(C(=O)NNC(=O)Nc3ccc(Cl)c(Cl)c3)ccc21,18,/,.,.,.
COc1ccc(C(=O)CCC(=O)NCc2cc(OC)cc(OC)c2)cc1,.,.,/,.,34.8
C[C@H](CO)N1C[C@H](C)[C@H](CN(C)Cc2ccccc2)Oc2ccc(NC(=O)CCC(F)(F)F)cc2C1=O,.,.,.,.,.
Cc1noc(C)c1NC(=O)N(C)C[C@@H]1Oc2c(NC(=O)Nc3ccc(C(F)(F)F)cc3)cccc2C(=O)N([C@@H](C)CO)C[C@@H]1C,.,.,/,.,32

# High-throughput results as filed in PubChem BioAssay.
